Assay outcomes (PubChem BioAssay)
This is a sample that favours compounds with a hit; in the whole collection about 3% have one here.
Apaf1 inhib: inhibitors of human Apaf-1 apoptosome, primary screen, biochemical, DEVD-Rh110 fluorescence, uHTS | Apoptotic protease-activating factor 1 (Homo sapiens), O14727 | reconstituted apoptosome caspase-3 activity | inhibition, % at 20 µM | 330,000 compounds, 0.71% hits; active means inhibition of at least 40% at 20 µM;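 further: plate controls were DMSO wells for no effect and DEVD-CHO caspase inhibitor wells for full effect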
Target sequence (O14727 whole entry, looked up): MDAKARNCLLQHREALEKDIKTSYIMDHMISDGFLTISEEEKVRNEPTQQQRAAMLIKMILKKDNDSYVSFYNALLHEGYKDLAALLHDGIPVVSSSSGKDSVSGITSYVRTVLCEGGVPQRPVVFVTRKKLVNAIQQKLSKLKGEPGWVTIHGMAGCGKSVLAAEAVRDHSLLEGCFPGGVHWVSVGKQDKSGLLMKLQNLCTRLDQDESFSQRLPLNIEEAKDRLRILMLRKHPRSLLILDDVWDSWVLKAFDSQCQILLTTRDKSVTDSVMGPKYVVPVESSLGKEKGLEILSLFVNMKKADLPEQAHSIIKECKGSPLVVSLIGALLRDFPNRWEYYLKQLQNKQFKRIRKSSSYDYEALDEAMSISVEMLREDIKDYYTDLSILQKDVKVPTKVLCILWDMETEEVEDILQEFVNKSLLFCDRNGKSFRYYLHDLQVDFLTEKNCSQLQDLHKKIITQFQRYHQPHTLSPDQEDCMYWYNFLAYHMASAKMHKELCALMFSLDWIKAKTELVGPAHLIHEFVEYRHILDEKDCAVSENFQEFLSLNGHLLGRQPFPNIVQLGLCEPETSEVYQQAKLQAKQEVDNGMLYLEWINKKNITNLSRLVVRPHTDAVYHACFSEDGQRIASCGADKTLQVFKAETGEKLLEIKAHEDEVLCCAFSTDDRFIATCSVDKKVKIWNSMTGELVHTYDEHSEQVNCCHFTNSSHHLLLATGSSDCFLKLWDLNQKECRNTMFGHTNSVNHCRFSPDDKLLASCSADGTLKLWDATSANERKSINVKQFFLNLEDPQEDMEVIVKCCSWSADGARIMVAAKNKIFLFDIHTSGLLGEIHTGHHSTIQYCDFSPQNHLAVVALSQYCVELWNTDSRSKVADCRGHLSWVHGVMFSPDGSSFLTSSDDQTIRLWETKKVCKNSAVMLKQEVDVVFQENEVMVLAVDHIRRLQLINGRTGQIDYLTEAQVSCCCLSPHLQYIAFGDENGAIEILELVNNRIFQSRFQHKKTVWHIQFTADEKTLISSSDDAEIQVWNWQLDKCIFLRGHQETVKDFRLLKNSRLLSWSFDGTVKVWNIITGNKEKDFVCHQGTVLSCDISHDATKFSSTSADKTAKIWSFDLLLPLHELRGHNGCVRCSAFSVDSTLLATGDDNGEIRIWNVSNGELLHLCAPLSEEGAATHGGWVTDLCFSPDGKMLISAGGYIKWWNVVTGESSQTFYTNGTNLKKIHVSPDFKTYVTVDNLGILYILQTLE
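System – cell-free apoptosome with Apaf-1, procaspase-3 and caspase-9 · Buffer or medium – pH 7.5 Hepes buffer with CHAPS, BSA, DTT · Also added – cytochrome c with DEVD-Rh110 · Times – 30 min compound preincubation, 50 min activation, room temperature · Technique – Rh110 fluorescence intensity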
SENP8 block-1: human SENP8 protease inhibitors, primary screen, biochemical, fluorescence, Nedd8 protein substrate, uHTS; recombinant SENP8; inhibition, % at 20 µM; 360,000 compounds, 0.64% hits; AID 602440, 2012; in the data active means inhibition mostly above about 40%, no sharp cut-off; inactive means mostly below about 27%
SENP6 inh: SENP6 protease inhibitors, primary screen, biochemical, luminescence, uHTS; Recombinant SENP6 catalytic domain, aminoluciferin luminescence; 330,000 compounds, 1.8% hits; inhibition, % at 10 µM;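 active means inhibition above about 50% at the single tested dose, limit read from the data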;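 further: plate controls were DMSO wells with enzyme for no effect and DMSO wells lacking enzyme for full effect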
UBC13 polyUb: UBC13 polyubiquitin chain formation inhibitors, primary screen, biochemical, TR-FRET, uHTS | Ubiquitin-conjugating enzyme E2 N (Homo sapiens), P61088 | inhibition, % at 20 µM | 330,000 compounds, 0.47% hits | AID 485273, 2010; in the data active means inhibition above about 45%, passing the limit was not always enough
SENP7 block: SENP7 protease inhibitors, primary screen, biochemical, luminescence, uHTS | recombinant SENP7, Z-RLRGG-aminoluciferin luminescence, 40 min | inhibition, % at 5 µM | 330,000 compounds, 1.5% hits | AID 434973, 2010;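 active means inhibition above about 50% at the single test dose, limit read from the data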;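 further: plate controls were DMSO with enzyme for no effect and no enzyme buffer wells for full effect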
SENP8 block-2: SENP8 protease inhibitors, primary screen, biochemical, luminescence; Sentrin-specific protease 8 (Homo sapiens), Q96LD8; purified SENP8, Z-RLRGG-aminoluciferin cleavage; inhibition, % at 10 µM; 330,000 compounds, 1.2% hits; AID 2540, 2010; in the data active means inhibition above about 50%
Apaf-1 inh conf2: Apaf-1 inhibitors, single-dose retest, confirmation, biochemical, fluorescence, DEVD-Rh110, 20 µM | shares compounds with Apaf1 inhib | reconstituted apoptosome, caspase-3 DEVD-Rh110 fluorescence | inhibition, % at 20 µM | 1,800 compounds, 25% hits | AID 504614, 2011;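 active means mean inhibition of at least 40% at 20 µM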;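 further: plate controls were DMSO wells for no effect and DEVD-CHO caspase inhibitor control wells for full effect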
Rh110 quench: Rh110 fluorescence interference by putative Apaf-1 inhibitors, confirmation, artefact control for Apaf-1 inhibitor project, biochemical, 20 µM | shares compounds with Apaf1 inhib | quenched caspase reaction | activation (fluorescence interference), % at 20 µM | 1,800 tested, under 10 active;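 active means signal rise of 40% or more at 20 µM, treated as a fluorescence artifact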
Fluor interf inh: fluorescence interference of Apaf-1 inhibitor hits, dose response, artefact control for Apaf-1 inhibitor project. shares compounds with Apaf1 inhib. fluorescence interference counterscreen, Apaf-1 assay format. IC50, µM. 460 tested, under 10 active; call rule not given here
Numbers without * were called inactive; i = inactive; ? = inconclusive; / = not tested or not shown.

SMILES	Apaf1 inhib	SENP8 block-1	SENP6 inh	UBC13 polyUb	SENP7 block	SENP8 block-2	Apaf-1 inh conf2	Rh110 quench	others
COc1ccc(NC(C)=O)cc1S(=O)(=O)NCc1ccc2c(c1)OCO2	/	14	/	/	/	/	/	/
COC(=O)c1ccccc1S(=O)(=O)N1CCC(C(=O)OC(C)C(=O)Nc2ccc(NC(C)=O)cc2)CC1 (centres undefined)	-5	8	1	5	-2	1	/	/
COc1cccc(N=Cc2ccc(O)cc2O)c1	-13	14	-12	-13	-3	-2	/	/
CCN(CC)CCN(C(=O)c1ccc2c(c1)CCCC2)c1nc2ccc(OC)cc2s1	61*	0	6	4	-4	5	19	7
CCCN(CC(=O)Nc1ccccc1C)C(=O)C1CCCN(C(=O)c2ccc(Cl)cc2)C1 (centres undefined)	48*	4	7	36	-2	3	32	-4
CCOC(=O)c1ccc(S(=O)(=O)NNC(=O)c2ccc3c(c2)nc(C)n3CC)cc1	-8	4	-11	-1	3	-3	/	/
CC(C)NC[C@@H](O)c1ccc(O)c(O)c1	43*	44*	7	13	6	3	14	5
CCC(CO)Oc1cc(NCc2ccc(C)cc2)c2ncn(C(C)C)c2c1 (centres undefined)	41*	24	-9	-9	-7	-6	22	4
COc1ccc(S(=O)(=O)NNS(=O)(=O)c2ccc(OC)c(OC)c2)cc1OC	/	14	/	/	/	/	/	/
CC(C)(C)c1ccc(OCc2ccc(C(=O)NN)o2)cc1	24	-2	-4	-9	-2	2	/	/
CCOC(=O)C1CCN(c2cc3c(cc2NC(=O)c2ccccc2OCC)n(C)c(=O)n3C)CC1	40*	-53	-14	13	5	5	22	9
Clc1ccccc1C=NNc1ccccn1	/	9	/	/	/	/	/	/
CC(C)(C)c1ccc(C(=O)N2[C@H](COCc3ccccc3)C=CS2(=O)=O)cc1	/	12	/	/	/	/	/	/
Cc1ccc(C(=O)C[n+]2cc(-c3ccc(C)cc3)n3c2CCCCC3)cc1	1	10	14	-1	-14	-8	/	/
CC(C)C[C@@H](CN1CCCC1CN1C(=S)NC[C@@H]1Cc1ccccc1)N1C[C@H](Cc2ccccc2)N(CCc2ccccc2)C1=S (some centres undefined)	/	7	/	/	/	/	/	/
O=C(c1ccc2c(c1)[nH]c(=S)n1c3ccccc3nc21)N1CCN(c2ncccn2)CC1	12	-42	-6	?	-1	3	/	/
O=C(COc1ccccc1)N1CCN=C1SCc1ccc(F)cc1	56*	5	-11	15	3	-2	5	-27
O=c1[nH][nH]c2c1[C@H](c1ccc(Cl)cc1)O[C@H](C1CC1)C2	/	28	/	/	/	/	/	/
COc1cccc2c1C(=O)c1ccc3ccccc3c1C2=O	72*	-94	23	-8	20	22	9	4
Nc1ccc2nc3c(c(Cl)c2c1)CCCC3	64*	-442	47	-2	15	17	23	2
CC(=O)Nc1ccc(NC(=O)C(C)OC(=O)c2ccccc2NS(=O)(=O)c2cccs2)cc1 (centres undefined)	-20	-20	0	4	5	-4	/	/
Cc1csc2nc(CSc3nncn3-c3ccccc3)c(Br)n12	-5	18	-22	-1	1	1	/	/
Cc1c(Cl)cccc1N=C1SCCN1C(=O)CN1C(=O)NC2(CCCC2)C1=O	40*	0	-16	4	0	1	17	-3
CN1CCN(c2ccc(NC(=O)c3ccc(-c4ccc(Cl)cc4)o3)cc2)CC1	65*	13	2	20	0	13	34	20
CCNC(=O)C1(C)CCN(Cc2ccc(C#N)cc2)C1 (centres undefined)	/	7	/	/	/	/	/	/
SMILES	Apaf1 inhib	SENP8 block-1	SENP6 inh	UBC13 polyUb	SENP7 block	SENP8 block-2	Apaf-1 inh conf2	Rh110 quench	others
COc1cc(/C=C2/C(=O)N(c3ccc(Br)cc3)N=C2C)cc(OC)c1OC	94*	49*	20	-44	20	-9	7	1
Cc1onc(-c2ccccc2Cl)c1C(=O)NCc1nnnn1-c1ccc(F)c(F)c1	/	8	/	/	/	/	/	/
COc1ccc2c(c1)c1ccc3c(c1n2C)C(=O)C=CC3=O	71*	-298	-3	-34	6	-2	57*	5	Fluor interf inh=>100
CCOC(=O)c1c(C)oc2c1C(=O)c1ccccc1C2=O	69*	39	49	-78	10	17	68*	2	Fluor interf inh=>100
CC1CCc2nc(NC(=O)C3CC3)sc2C1 (centres undefined)	11	15	-18	-6	-17	-15	/	/
CC(C)C(=O)N1CCC1(C)C(=O)NCc1ccc(F)cc1Cl (centres undefined)	/	7	/	/	/	/	/	/
Cc1[nH]n(C(N)=S)c(=O)c1C(c1ccccc1)C(C#N)C#N (centres undefined)	4	11	-8	-5	1	2	/	/
O=C(NC1CCCC1)C(C1CC1)n1c(C2CC2)nc2ccccc21 (centres undefined)	/	7	/	/	/	/	/	/
COc1ccc(CN=Cc2[nH]c3ccc(Br)c(Cl)c3c2O)cc1	45*	49*	-2	-71	0	6	41*	-1	Fluor interf inh=>100
COc1ccc(OC)c2c1cc(C(=O)N[C@H](C(=O)N1CCC[C@H]1C(=O)O)C(C)C)n2C	52*	-162	20	-12	9	-2	26	4
COCCn1c(C)cc(C(=O)CSc2n[nH]c(N)n2)c1C	-4	22	-5	2	-7	-9	/	/
O=C(O)CCC(=O)N1CN2CN(C(=O)CCC(=O)O)CC([N+](=O)[O-])(C2)C1	-26	19	-15	17	3	-2	/	/
O=C1CCNc2cc3ccccc3cc21	62*	-269	34	-40	12	21	20	11
CC1CCN(S(=O)(=O)c2ccc3c4c2CC(=O)N4CC(C)S3)CC1 (centres undefined)	94*	2	5	-43	26	15	86*	-1	Fluor interf inh=>100
